Tests used:
Type in all cases: functional
[1] = tested on: 5637; test: Cytotoxicity against human 5637 cells after 96 hrs; settings: Homo sapiens, 5637, 96 h
Method in brief: (§1)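 Cells plated in 96-well format, left 24 h, then given compound continuously for 96 h. Growth read by staining attached viable cells with crystal violet, washing, redissolving bound dye in 70% ethanol and reading OD at 570 nm. GI50 computed from dose–response data of 5 to 7 independent experiments.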

[2] = tested on: RT-4; test: Cytotoxicity against human RT4 cells after 96 hrs; settings: RT-4, 96 h; method in brief: as §1
[3] = tested on: A-427; test: Cytotoxicity against human A427 cells after 96 hrs; settings: A-427, 96 h; method in brief: as §1
[4] = Cytotoxicity against human LCLC103H cells after 96 hrs; settings: LCLC-103H; method in brief: as §1
[5] = tested on: DAN-G; test: Cytotoxicity against human DANG cells after 96 hrs; method in brief: as §1
[6] = tested on: MCF7; test: Cytotoxicity against human MCF7 cells after 96 hrs; settings: MCF7, 96 h; method in brief: as §1

SMILES | GI50 [1] [µM] | GI50 [2] [µM] | GI50 [3] [µM] | GI50 [4] [µM] | GI50 [5] [µM] | GI50 [6] [µM]
O=C(Oc1cccc2cccnc12)c1cc2c(cc1Cl)SC(N(c1ccc(F)cc1)S(=O)(=O)c1ccc(Cl)cc1)=NS2(=O)=O | 6.2 | > 20 | 3.1 | 4.6 | 9.3 | 3.2
COC(=O)c1cc2c(cc1Cl)SC(N(N(C)C)S(=O)(=O)c1ccc(Br)s1)=NS2(=O)=O | 13.7 | 18.5 | 12 | 19.1 | 23.7 | 10.9
CCOC(=O)c1cc2c(cc1Cl)SC(N(c1ccccc1)S(=O)(=O)c1ccc(Cl)cc1)=NS2(=O)=O | 14.3 | > 20 | 11.7 | > 20 | 14.8 | 9.8
CCOC(=O)c1cc2c(cc1Cl)SC(N(c1ccc(OC)cc1)S(=O)(=O)c1ccc(Cl)cc1)=NS2(=O)=O | 11.9 | 23.1 | 11.2 | 19.3 | 12.3 | 8.1
CCOC(=O)c1cc2c(cc1Cl)SC(N(c1ccc(OC)cc1)S(=O)(=O)c1ccccc1)=NS2(=O)=O | 6.5 | 16.8 | 7 | 9.3 | 7.6 | 4.9
CCOC(=O)c1cc2c(cc1Cl)SC(N(c1ccc(F)cc1)S(=O)(=O)c1ccc(OC)cc1)=NS2(=O)=O | 12.1 | 19 | 8.4 | 17.5 | 12 | 5.8
Cc1cc2c(cc1Cl)SC(N(c1ccc(Cl)cc1)S(=O)(=O)c1ccccc1)=NS2(=O)=O | 9.6 | 22 | 9.2 | 12.4 | 9.9 | 8.1
Cc1cc2c(cc1Cl)SC(N(N(C)C)S(=O)(=O)c1ccc(Cl)cc1)=NS2(=O)=O | 19.2 | > 20 | 15.6 | > 20 | 23.5 | 12.3
COC(=O)c1cc2c(cc1Cl)SC(N(N(C)C)S(=O)(=O)c1ccc(Cl)cc1)=NS2(=O)=O | 12.6 | 18.5 | 10.2 | 19.6 | 18.7 | 8.7
CCOC(=O)c1cc2c(cc1Cl)SC(N(c1ccc(OC)cc1)S(=O)(=O)c1ccc(Cl)cc1Cl)=NS2(=O)=O | 2.3 | 6.3 | 4.1 | 2.8 | 3.1 | 2.4
Cc1cc2c(cc1Cl)SC(N(c1ccccc1Cl)S(=O)(=O)c1ccc(Br)s1)=NS2(=O)=O | 7.5 | 28.6 | 8.2 | 11.9 | 9.4 | 6.5
O=C(Oc1cccc2cccnc12)c1cc2c(cc1Cl)SC(N(c1ccc(F)cc1)S(=O)(=O)c1ccc(Br)s1)=NS2(=O)=O | 5.1 | > 20 | 3.4 | 5.3 | 8.2 | 3.2

Source: ChEMBL document CHEMBL1147200, “Synthesis, structural characterization, and in vitro antitumor activity of novel N-(6-chloro-1,1-dioxo-1,4,2-benzodithiazin-3-yl)arylsulfonamides” (2007)
